These results are taken from ChEMBL document CHEMBL3871272, “Systemic optimization and structural evaluation of quinoline derivatives as transthyretin amyloidogenesis inhibitors” (Eur J Med Chem, 2016).

The structures appear in SMILES notation. Calls of active or inactive are those of the source. No cut-off for these calls is given here.

Data set [1] concerns the target T1, Transthyretin (Homo sapiens, UniProt P02766). Briefly: Inhibition of wild type TTR (unknown origin) assessed as inhibition of acid-mediated amyloidogenesis by measuring fibril formation at 7.2 uM preincubated with enzyme followed by amyloidogenesis stimulation by adjusting pH to 4.4 measured after 72 hrs relative to control. Also on record: scale not given: the % may be the effect or the level left. In outline:
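WT-TTR (3.6 µM, physiological level) was preincubated with inhibitor at 7.2 or 3.6 µM. The pH was then adjusted to 4.4 to trigger fibril formation, 37 °C, 72 h. Fibrils were expressed relative to untreated WT-TTR set at 100%.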

Data set [2] deals with T1, Transthyretin. The data set can be described thus: Inhibition of wild type TTR (unknown origin) assessed as inhibition of acid-mediated amyloidogenesis by measuring fibril formation at 3.6 uM preincubated with enzyme followed by amyloidogenesis stimulation by adjusting pH to 4.4 measured after 72 hrs relative to control. Also noted: scale not given: the % may be the effect or the level left. In outline: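 WT-TTR (3.6 μM, physiological concentration) preincubated with inhibitor (3.6 or 7.2 μM), then fibril formation triggered by adjusting pH to 4.4; incubated 37 °C, 72 h. Fibril formation expressed as percent of untreated WT-TTR (100%).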

In data set [3] the target is T1, Transthyretin. The data set can be described thus: Inhibition of wild type TTR (unknown origin) assessed as inhibition of acid-mediated amyloidogenesis by measuring fibril formation preincubated with enzyme followed by amyloidogenesis stimulation by adjusting pH to 4.4 measured after 72 hrs relative to control.
Data set [4] can be described thus: Tmax in Sprague-Dawley rat at 2 mg/kg, iv administered as single dose by HPLC/MS/MS method. Type of data set: ADME, organism-based. Conditions: in vivo. The method, boiled down:
(§1)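 Male SD rats, fasted overnight, four animals, single tail-vein IV dose of 2 mg/kg. Dosing solution 1 mg/mL in 10% DMSO, 40% PEG400, 50% saline. Plasma concentrations were measured over time. Parameters were calculated per animal and averaged.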

Data set [5] is described as follows: Tmax in Sprague-Dawley rat at 5 mg/kg, po administered as single dose via oral gavage by HPLC/MS/MS method. Type of data set: ADME, organism-based. The settings on record: in vivo. The method, boiled down:
(§2)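 Five overnight-fasted male SD rats received a single 5 mg/kg dose by gavage needle. Dosing solution 2.5 mg/mL in 10% DMSO, 40% PEG400, 50% saline. Plasma concentration-time profiles were obtained, and parameters were calculated for each animal and then averaged.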

Data set [6] is described as follows: Cmax in Sprague-Dawley rat at 2 mg/kg, iv administered as single dose by HPLC/MS/MS method. The data set is classed as ADME, organism-based. Also noted: dose 2 mg/kg, route intravenous. Conditions: in vivo. In outline:
as §1

Data set [7] in a line: Cmax in Sprague-Dawley rat at 5 mg/kg, po administered as single dose via oral gavage by HPLC/MS/MS method. The data set is classed as ADME, organism-based. Conditions: in vivo. In outline: as §2
The nature of data set [8]: Terminal half life in Sprague-Dawley rat at 2 mg/kg, iv administered as single dose by HPLC/MS/MS method. Type of data set: ADME, organism-based. Conditions: in vivo, read-out: beta t1/2 (converted). In outline: as §1
A short description of data set [9]: Terminal half life in Sprague-Dawley rat at 5 mg/kg, po administered as single dose via oral gavage by HPLC/MS/MS method. Type of data set: ADME, organism-based. The settings on record: in vivo, read-out: beta t1/2 (converted). In outline: as §2
A short description of data set [10]: AUC (0 to t) in Sprague-Dawley rat at 2 mg/kg, iv administered as single dose by HPLC/MS/MS method. Conditions: in vivo. Type of data set: ADME, organism-based. In outline:
(§3)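 Male Sprague-Dawley rats, fasted overnight, 4 animals. Single 2 mg/kg IV dose via tail vein, given as a 1 mg/mL solution in 10% DMSO, 40% PEG400 and 50% saline. Plasma was processed by vigorous mixing and centrifugation at 12,000 g for 10 min, with an internal standard added, then analysed by RP-HPLC. Parameters were calculated for each animal and averaged.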

The nature of data set [11]: AUC (0 to t) in Sprague-Dawley rat at 5 mg/kg, po administered as single dose via oral gavage by HPLC/MS/MS method. The data set is classed as ADME, organism-based. Conditions: in vivo. The method, boiled down:
(§4)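 Male Sprague-Dawley rats, fasted overnight, 5 animals. Single 5 mg/kg oral dose by gavage needle, given as a 2.5 mg/mL solution in 10% DMSO, 40% PEG400 and 50% saline. Plasma was processed by mixing and centrifugation at 12,000 g for 10 min, with an internal standard added, then analysed by RP-HPLC. Parameters were calculated for each animal and averaged.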

Data set [12] can be described thus: Plasma clearance in Sprague-Dawley rat at 2 mg/kg, iv administered as single dose by HPLC/MS/MS method. The data set is classed as ADME, organism-based. The method, boiled down: as §1
Data set [13] in a line: Volume of distribution at steady state distribution in Sprague-Dawley rat at 2 mg/kg, iv administered as single dose by HPLC/MS/MS method. Conditions: in vivo, read-out: Vdss. Type of data set: ADME, organism-based. The method, boiled down:
as §1

A short description of data set [14]: Oral bioavailability in Sprague-Dawley rat at 5 mg/kg administered as single dose by HPLC/MS/MS method. The data set is classed as ADME, organism-based. Conditions: in vivo. The method, boiled down: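 Bioavailability was taken from dose-normalized AUC0-∞ after oral (5 mg/kg, gavage, n=5) versus IV (2 mg/kg, tail vein, n=4) dosing in fasted male SD rats. Vehicle: 10% DMSO, 40% PEG400, 50% saline.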

A short description of data set [15]: AUC (0 to infinity) in Sprague-Dawley rat at 2 mg/kg, iv administered as single dose by HPLC/MS/MS method. Type of data set: ADME, organism-based. Also noted: dose 2 mg/kg, time infinity, route intravenous. Conditions: in vivo. The method, boiled down: as §3
Data set [16] is described as follows: AUC (0 to infinity) in Sprague-Dawley rat at 5 mg/kg, po administered as single dose via oral gavage by HPLC/MS/MS method. The data set is classed as ADME, organism-based. Conditions: in vivo. In outline:
as §4

The subject of data set [17] is Transthyretin (Homo sapiens), P02766 [V50M]. The data set can be described thus: Inhibition of TTR V30M mutant (unknown origin) assessed as inhibition of acid-mediated amyloidogenesis by measuring fibril formation at 7.2 uM preincubated with enzyme followed by amyloidogenesis stimulation by adjusting pH to 4.4 measured after 72 hrs relative to control. Also on record: scale not given: the % may be the effect or the level left. In outline: (§5)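 V30M-TTR (3.6 μM) preincubated with inhibitor (3.6 or 7.2 μM), then fibril formation triggered by adjusting pH to 4.4; incubated 37 °C, 72 h. Fibril formation expressed as percent of untreated V30M-TTR (100%).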

Data set [18] shares this test system. The data set can be described thus: Inhibition of TTR V30M mutant (unknown origin) assessed as inhibition of acid-mediated amyloidogenesis by measuring fibril formation at 3.6 uM preincubated with enzyme followed by amyloidogenesis stimulation by adjusting pH to 4.4 measured after 72 hrs relative to control. Also on record: scale not given: the % may be the effect or the level left. In outline:
as §5

Data set [19] deals with Transthyretin (Homo sapiens, UniProt P02766, V50M). Briefly: Inhibition of TTR V30M mutant (unknown origin) assessed as inhibition of acid-mediated amyloidogenesis by measuring fibril formation preincubated with enzyme followed by amyloidogenesis stimulation by adjusting pH to 4.4 measured after 72 hrs relative to control.
Data set [20] deals with T1, Transthyretin. Briefly: Inhibition of wild type TTR (unknown origin) assessed as inhibition of acid-mediated amyloidogenesis by measuring reduction in fibril formation at 3.6 uM preincubated with enzyme followed by amyloidogenesis stimulation by adjusting pH to 4.4 measured up to 120 hrs relative to control. In outline: (§6)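 Time-course version of the acid-mediated fibril formation assay: inhibitor at a concentration equal to the TTR tetramer (3.6 μM), preincubated with TTR, then acidified to pH 4.4. Fibril formation followed over 120 h instead of at a fixed 72 h, relative to untreated TTR.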

Data set [21] deals with Transthyretin (Homo sapiens), P02766 [V50M]. Briefly: Inhibition of TTR V30M mutant (unknown origin) assessed as inhibition of acid-mediated amyloidogenesis by measuring reduction in fibril formation at 3.6 uM preincubated with enzyme followed by amyloidogenesis stimulation by adjusting pH to 4.4 measured up to 120 hrs relative to control. In outline:
as §6

With `Cc1cc(/C=C/c2ccc3cc([N+](=O)[O-])ccc3n2)cc(C)c1O`, on Transthyretin [1], the Activity came out at 92.9%.

`Cc1cc(C#Cc2ccc3cc(N)ccc3n2)cc(C)c1O`: the values for the Activity at Transthyretin [1] and at Transthyretin [2] were 4.8% and 17.9%, respectively. In addition, the IC50 at Transthyretin [3] was found to be 1900 nM. For the same compound, the Tmax is 4.98 min in data set [4] and 2.45 h in data set [5]. The values for the peak concentration (Cmax) in [6] and in data set [7] were 3110 ng/mL and 138 ng/mL, respectively. The half-life in [8] is 2.71 h; in data set [9], 1.59 h. For the same compound, the AUC(0-t) in data set [10] stood at 1330 ng·h/mL; in data set [11], 226 ng·h/mL. The clearance in [12] is 25.1 mL/min/kg. Besides, the Vd in data set [13] amounted to 1.48 L/kg. Moreover, the bioavailability in data set [14] came to 6.89%. Besides, the AUC(0-inf) in data set [15] was 1350 ng·h/mL; in data set [16], 232 ng·h/mL.

Turning to `Cc1cc(C#Cc2ccc3cc(O)ccc3n2)cc(C)c1O`, the Activity was 9.6% at Transthyretin [1] and 32.1% on Transthyretin [2]. The IC50 on Transthyretin [3] turned out to be 2590 nM.

`Cc1cc(/C=C/c2cc3ccc(O)cc3nc2Cl)cc(C)c1O`: the Activity came to 0.9% on Transthyretin [1], 17.7% at Transthyretin [2], 5% in [17] and 16.6% in [18]. Besides, the figures for the IC50 on Transthyretin [3] and on Transthyretin [19] were 1490 nM and 1630 nM, respectively. For the same compound, the inhibition was 7 to 23% at Transthyretin [20] and greater than 80% in [21]. The Tmax in [4] is 4.98 min; in data set [5], 0.598 h. Moreover, the maximum concentration (Cmax) in data set [6] was 2380 ng/mL; in data set [7], 665 ng/mL. The half-life is 2.75 h in data set [8] and 3.36 h in data set [9]. Moreover, the results for the AUC(0-t) in data set [10] and in [11] were 4510 ng·h/mL and 2840 ng·h/mL, respectively. This compound also showed a clearance in data set [12] of 7.34 mL/min/kg. Moreover, the Vd in data set [13] was found to be 1.13 L/kg. Further, the bioavailability in data set [14] stood at 27.2%. For the same compound, the AUC(0-inf) in [15] is 4590 ng·h/mL; in data set [16] it was 3120 ng·h/mL.

Take `CCc1cc(C#Cc2ccc3ccccc3n2)cc(CC)c1O`: the Activity at Transthyretin [1] was 93.4%.

For `COc1ccc2nc(C#Cc3cc(C)c(O)c(C)c3)ccc2c1`, the Activity at Transthyretin [1] worked out at 22.1%.

In the case of `Cc1cc(C#Cc2ccc3ccccc3n2)cc(C)c1O`, the Activity on Transthyretin [1] is 10.2%; at Transthyretin [2] it was 25.6%. Moreover, on Transthyretin [3], the IC50 was 2180 nM.

Take `Cc1cc(C#Cc2ccc3cc([N+](=O)[O-])ccc3n2)cc(C)c1O`: the results for the Activity on Transthyretin [1] and at Transthyretin [2] were 3.6% and 20.9%, respectively. Moreover, at Transthyretin [3], the IC50 was found to be 2060 nM.

Take `CCc1cc(C#Cc2ccc3ccccc3n2)ccc1O`: on Transthyretin [1], the Activity was 99%.

Regarding `Cc1cc(/C=C/c2cc3ccccc3nc2Cl)cc(C)c1O`, the values for the Activity on Transthyretin [1] and at Transthyretin [2] were 2.3% and 33.2%, respectively.

Take `Oc1ccc(C#Cc2ccc3ccccc3n2)cc1`: the Activity at Transthyretin [1] was 73.9%.

`Cc1cc(/C=C/c2ccc3cc(N)ccc3n2)cc(C)c1O`: the figures for the Activity at Transthyretin [1] and at Transthyretin [2] were 26.8% and 51.3%, respectively.

For `O=C(O)c1ccc2nc(-c3cc(Cl)cc(Cl)c3)oc2c1`, the Activity amounted to 1% at Transthyretin [1], 14.8% on Transthyretin [2], 3.2% in data set [17] and 17% in data set [18]. The inhibition result at Transthyretin [20] is “Active”.

In the case of `Cc1cc(/C=C/c2ccc3ccccc3n2)cc(C)c1O`, at Transthyretin [1], the Activity is 26.3%.

`CC(C)c1cc(C#Cc2ccc3ccccc3n2)ccc1O`: on Transthyretin [1], the Activity amounted to 97.3%.

For orientation: IC50 means the concentration needed to halve the response being measured. The term Tmax denotes the time from dosing to the highest level. As usually defined, the Cmax is the maximum level reached in the sampled fluid or tissue. As a reminder, the AUC(0-t) is exposure summed from dosing to a finite time, without extrapolation to infinity. As usually defined, the clearance is the volume of plasma or blood freed of the substance per unit of time. Broadly, the bioavailability is dose-corrected exposure relative to a reference, in per cent. What is called AUC(0-inf) is total exposure, with the tail of the curve extrapolated. By inhibition is commonly meant the percentage by which the read-out fell short of the control.
